Bioassay records deposited in PubChem BioAssay by Sanford-Burnham Center for Chemical Genomics.
Shown are actives, neighbours in structure and some others; about 3% of the full set was active somewhere.
SENP8 block-1: SENP8 protease inhibition; Q96LD8; purified SENP8, Z-RLRGG-aminoluciferin cleavage, luminescence; inhibition, % at 10 µM; 330,000 compounds, 1.2% hits; AID 2540; in the data active = inhibition above about 50%
Target sequence (Q96LD8 whole entry, looked up): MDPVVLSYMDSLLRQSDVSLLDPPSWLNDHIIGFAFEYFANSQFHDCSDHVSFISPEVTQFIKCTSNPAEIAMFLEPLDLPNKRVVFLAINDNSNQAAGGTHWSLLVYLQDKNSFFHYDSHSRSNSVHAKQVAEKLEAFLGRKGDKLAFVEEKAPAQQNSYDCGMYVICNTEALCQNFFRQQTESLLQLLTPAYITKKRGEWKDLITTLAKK
SENP6 inh: inhibitors of human SENP6 protease; Recombinant SENP6 catalytic domain, aminoluciferin luminescence; 330,000 compounds, 1.8% hits; inhibition, % at 10 µM; AID 2599;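 active = inhibition above about 50% at the single tested dose, limit read from the data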
SENP7 block: inhibitors of human SENP7 protease | recombinant SENP7, Z-RLRGG-aminoluciferin luminescence, 40 min | 330,000 compounds, 1.5% hits | inhibition, % at 5 µM | Q9BQF6;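 active = inhibition above about 50% at the single test dose, limit read from the data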
UBC13 polyUb: inhibitors of human UBC13 polyubiquitin chain formation | P61088 | inhibition, % at 20 µM | 330,000 compounds, 0.47% hits | TR-FRET; in the data active = inhibition above about 45%, passing the limit was not always enough
Target sequence (P61088 whole entry, looked up): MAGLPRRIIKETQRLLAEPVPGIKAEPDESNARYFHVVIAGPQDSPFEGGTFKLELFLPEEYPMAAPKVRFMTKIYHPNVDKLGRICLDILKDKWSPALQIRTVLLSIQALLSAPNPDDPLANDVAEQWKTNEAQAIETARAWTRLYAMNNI
Apaf-1 inh: blocks human Apaf-1 apoptosome activity; 330,000 compounds, 0.71% hits; AID 489030; reconstituted apoptosome caspase-3 activity, DEVD-Rh110 fluorescence; inhibition, % at 20 µM; active = inhibition of at least 40% at 20 µM
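System – cell-free apoptosome with Apaf-1, procaspase-3 and caspase-9 · Buffer or medium – pH 7.5 Hepes buffer with CHAPS, BSA, DTT · Also added – cytochrome c with DEVD-Rh110 · Times – 30 min compound preincubation, 50 min activation, room temperature · Technique – Rh110 fluorescence intensity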
SENP8 block-2: inhibitors of human SENP8 protease. Q96LD8. recombinant SENP8, Nedd8 substrate fluorescence. inhibition, % at 20 µM. 360,000 compounds, 0.64% hits; in the data active = inhibition mostly above about 40%, no sharp cut-off; inactive = mostly below about 27%
Apaf-1 inh conf2: Apaf-1 inhibition, single-dose confirmed | shares compounds with Apaf-1 inh | reconstituted apoptosome, caspase-3 DEVD-Rh110 fluorescence | inhibition, % at 20 µM | 1,800 compounds, 25% hits | AID 504614;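 active = mean inhibition of at least 40% at 20 µM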
Rh110 quench: counter-screen for Apaf-1 inhibitors: fluorescence interference. shares compounds with Apaf-1 inh. activation (fluorescence interference), % at 20 µM. 1,800 tested, under 10 active. Rh110 fluorescence interference, quenched caspase reaction;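 active = signal rise of 40% or more at 20 µM, treated as a fluorescence artifact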
Apaf1 inh interf: counter-screen for Apaf-1 inhibitors: fluorescence interference, dose response | shares compounds with Apaf-1 inh | fluorescence interference counterscreen, Apaf-1 assay format | IC50, µM | 460 tested, under 10 active | AID 588538; call rule not given here
Hits are given with their value; 0 = inactive; - = no result shown.

SMILES | SENP8 block-1 | SENP6 inh | SENP7 block | UBC13 polyUb | Apaf-1 inh | SENP8 block-2 | Apaf-1 inh conf2 | Rh110 quench | others
C=CCNC(=O)c1c(N)n(-c2cccc(S(N)(=O)=O)c2)c2nc3ccccc3nc12 | 0 | 0 | 0 | 0 | 61 | 0 | 0 | 0
NC(=O)c1c(NC(=O)c2ccccc2F)sc2c1CCC2 | - | - | - | - | - | 0 | - | -
O=C(c1ccccc1)c1sc(Nc2ccc3c(c2)OCO3)nc1-c1ccccc1 | - | - | - | - | - | 0 | - | -
Cc1cc(Br)cn2c(Cc3cccc(F)c3)c(-c3ccccc3)nc12 | - | - | - | - | - | 0 | - | -
CCCN(CC(=O)Nc1ccccc1OC)C(=O)CSc1ccc(Br)cc1C | 0 | 0 | 0 | 0 | 57 | 0 | 40 | 0 | Apaf1 inh interf=0
COc1ccc(Cn2c(N)c(C#N)c3nc4ccccc4nc32)cc1OC | 0 | 0 | 0 | 0 | 85.8 | 0 | 0 | 0
Nc1c(C(=O)NCCN2CCOCC2)c2nc3ccccc3nc2n1CCc1ccccc1F | 0 | 0 | 0 | 0 | 43.3 | 0 | 0 | 0
Cc1ccccc1N=Cc1cccc(O)c1O | 0 | 0 | 0 | 0 | 73.8 | 0 | 0 | 0
C=CCN(CC=C)Cc1c(O)ccc2c1oc(=O)c1ccccc12 | 0 | 0 | 0 | 0 | 47 | 0 | 41 | 0 | Apaf1 inh interf=0
COc1ccc(-c2coc3c(C(=O)NCc4ccc(OC)c(OC)c4)cccc23)c(C)c1 | - | - | - | - | - | 0 | - | -
Cc1ccc(S(=O)(=O)NCc2ccc3c(c2)cc(C)n3C)cc1 | 0 | 0 | 0 | 0 | 50.6 | 0 | 0 | 0
COCCCNC(=O)C[C@H]1C[C@H](C(=O)N2CCCCC2)[C@@]2(CCc3ccccc3)c3[nH]c4cc(-c5ccco5)ccc4c3CCN2C1=O | - | - | 0 | - | 0 | 0 | - | -
O=C(/C=C/c1ccco1)c1ccc(NC(=O)C23CC4CC(CC(C4)C2)C3)cc1 | 0 | 0 | 0 | 0 | 45.4 | 0 | 0 | 0
CN(CCC#N)c1ccc(C=C(C#N)c2ccc(Br)cc2)cc1 | - | - | - | - | - | 0 | - | -
COc1ccc(C(=O)CC(=O)c2ccccc2O)cc1OC | 0 | 0 | 0 | 0 | 0 | 0 | - | -
COc1ccc2ccccc2c1C1CC(=O)N2CN(Cc3ccco3)CSC2=C1C#N (centres undefined) | 0 | 0 | 0 | 0 | 51.7 | 45.4 | 0 | 0
Oc1ccc(/C=N/n2c(-c3ccco3)csc2=Nc2cccnc2)c(O)c1 | 0 | 0 | 0 | 0 | 0 | 0 | - | -
Cc1ccc(N2CCN(c3ccc(NCc4nc5ccccc5n4C)cc3)CC2)cc1 | 0 | 0 | 0 | 0 | 0 | 0 | - | -
COc1ccc(C(=O)N2C=Cc3ccccc3C2C(N)=O)cc1 (centres undefined) | - | - | - | - | - | 0 | - | -
CSCCC(c1nc2ccccc2[nH]1)n1c(-c2cc(C(F)(F)F)cc(C(F)(F)F)c2)nc2ccccc21 (centres undefined) | - | - | - | - | - | 0 | - | -
O=C1NCC(c2ccccc2)C1C(=O)N/N=C\c1ccc(-c2cccc(Cl)c2Cl)o1 (centres undefined) | 0 | 0 | 0 | 0 | 40 | 0 | 0 | 0
O=C(NCc1nnnn1-c1ccc(F)cc1)c1cc2ccccc2o1 | - | - | - | - | - | 0 | - | -
CCCCCCSc1cccc(-c2nc3cc(C)ccn3c2NCc2ccccc2)c1 | 0 | 0 | 0 | 0 | 40 | 0 | 0 | 0
CCOc1cc(CNc2ccc(N3CCCCC3)cc2)cc(Br)c1OCC(=O)NC(C)(C)C | 0 | 0 | 0 | 0 | 44 | 0 | 0 | 0
Nc1c(-c2ccc(C(F)(F)F)cc2)nc2ncccn12 | - | - | - | - | - | 0 | - | -
CCCNC(=O)C1(C)CCN1C(=O)c1ccc(C(C)(C)C)cc1 (centres undefined) | - | - | - | - | - | 0 | - | -
CCC1CCCCN1C(=O)COc1ccc(N(C)S(=O)(=O)c2ccc(C)cc2)cc1 (centres undefined) | 0 | 0 | 0 | 0 | 50.9 | 0 | 0 | 0
CN(C)CCCNC(=O)C[C@H]1C[C@H](C(=O)N2CCCCC2)[C@@]2(CCc3ccccc3)c3[nH]c4ccc(Cl)cc4c3CCN2C1=O | - | - | 0 | - | 74 | 0 | 0 | 0
O=C(Cc1ccc2c(c1)OCCO2)c1c(O)cc(O)cc1O | 0 | 0 | 0 | 0 | 0 | 0 | - | -
